Results taken from ChEMBL document CHEMBL4689842, “EUbOPEN Chemogenomics Library wave 1” (2021).

Tested on: Fibroblast
Assay: Multiplex assay against human fibroblast
Assay type: toxicity, cell-based
Summary of the method: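 Per cents of healthy-nucleus cells form the tubulin, mitochondrial-mass and membrane-permeability phenotype values. Live cells were stained at seeding with Hoechst33342, BioTracker Green Microtubule Cytoskeleton Dye, MitoTracker Red and Annexin V Alexa Fluor 680. After compound addition they were imaged on a CQ1 microscope at 37°C and 5% CO2, and CellPathfinder machine-learning gating split them into Hoechst high-intensity objects or normal cells, normal cells into healthy, pyknosed or fragmented nuclei, and pyknosed cells into mitotic or apoptotic.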

[1] = 12 h, 1 µM, compound concentration 1 uM, replicate 1
[2] = 12 h, 1 µM, compound concentration 1 uM, replicate 2
[3] = 12 h, 10 µM, compound concentration 10 uM, replicate 1
[4] = 12 h, 10 µM, compound concentration 10 uM, replicate 2
[5] = 24 h, 1 µM, compound concentration 1 uM, replicate 1
[6] = 24 h, 1 µM, compound concentration 1 uM, replicate 2
[7] = 24 h, 10 µM, compound concentration 10 uM, replicate 1
[8] = 24 h, 10 µM, compound concentration 10 uM, replicate 2
[9] = 48 h, 1 µM, compound concentration 1 uM, replicate 1
[10] = 48 h, 1 µM, compound concentration 1 uM, replicate 2
[11] = 48 h, 10 µM, compound concentration 10 uM, replicate 1
[12] = 48 h, 10 µM, compound concentration 10 uM, replicate 2

CCn1c(-c2nonc2N)nc2cnc(Oc3cccc(NC(=O)c4ccc(OCCN5CCOCC5)cc4)c3)cc21 [GSK-269962A] was tested, and the “Population Apoptotic (%)” value [1] was 50%, the “Population Fragmented Nuclei (%)” value [1] was 29% and the “Population Healthy Nuclei (%)” value [1] was 36%. The “Population Hoechst High Intensity Objects (%)” value [1] was 12%, the “Population Membrane Permeable-Phenotype (%)” value [1] was 22% and the “Population Mitochondria Different-Phenotype (%)” value [1] was 2%. The “Population Mitotic Cells (%)” value [1] was 50%, the “Population Normal (%)” value [1] was 87% and the “Population Pyknosed Nuclei (%)” value [1] was 33%. For the same compound, the “Population Tubulin-Different-Phenotype (%)” value [1] was 46%, the “Total Cell Count” value [1] was 141 and the “Population Apoptotic (%)” value [2] was 20%. The “Population Fragmented Nuclei (%)” value [2] was 20%, the “Population Healthy Nuclei (%)” value [2] was 72% and the “Population Hoechst High Intensity Objects (%)” value [2] was 2%. For the same compound, the “Population Membrane Permeable-Phenotype (%)” value [2] was 14%, the “Population Mitochondria Different-Phenotype (%)” value [2] was 16% and the “Population Mitotic Cells (%)” value [2] was 80%. For the same compound, the “Population Normal (%)” value [2] was 97%, the “Population Pyknosed Nuclei (%)” value [2] was 7% and the “Population Tubulin-Different-Phenotype (%)” value [2] was 14%. For the same compound, the “Total Cell Count” value [2] was 45, the “Population Apoptotic (%)” value [3] was 55% and the “Population Fragmented Nuclei (%)” value [3] was 40%. For the same compound, the “Population Healthy Nuclei (%)” value [3] was 28%, the “Population Hoechst High Intensity Objects (%)” value [3] was 12% and the “Population Membrane Permeable-Phenotype (%)” value [3] was 21%. The “Population Mitochondria Different-Phenotype (%)” value [3] was 47%, the “Population Mitotic Cells (%)” value [3] was 44% and the “Population Normal (%)” value [3] was 87%. For the same compound, the “Population Pyknosed Nuclei (%)” value [3] was 30%, the “Population Tubulin-Different-Phenotype (%)” value [3] was 83% and the “Total Cell Count” value [3] was 216. For the same compound, the “Population Apoptotic (%)” value [4] was 31%, the “Population Fragmented Nuclei (%)” value [4] was 20% and the “Population Healthy Nuclei (%)” value [4] was 57%. The “Population Hoechst High Intensity Objects (%)” value [4] was 7%, the “Population Membrane Permeable-Phenotype (%)” value [4] was 45% and the “Population Mitochondria Different-Phenotype (%)” value [4] was 97%. The “Population Mitotic Cells (%)” value [4] was 68%, the “Population Normal (%)” value [4] was 92% and the “Population Pyknosed Nuclei (%)” value [4] was 22%. The “Population Tubulin-Different-Phenotype (%)” value [4] was 100%, the “Total Cell Count” value [4] was 71 and the “Population Apoptotic (%)” value [5] was 47%. The “Population Fragmented Nuclei (%)” value [5] was 21%, the “Population Healthy Nuclei (%)” value [5] was 47% and the “Population Hoechst High Intensity Objects (%)” value [5] was 14%. For the same compound, the “Population Membrane Permeable-Phenotype (%)” value [5] was 19%, the “Population Mitochondria Different-Phenotype (%)” value [5] was 9% and the “Population Mitotic Cells (%)” value [5] was 52%. For the same compound, the “Population Normal (%)” value [5] was 85%, the “Population Pyknosed Nuclei (%)” value [5] was 31% and the “Population Tubulin-Different-Phenotype (%)” value [5] was 41%. The “Total Cell Count” value [5] was 126, the “Population Apoptotic (%)” value [6] was 75% and the “Population Fragmented Nuclei (%)” value [6] was 11%. For the same compound, the “Population Healthy Nuclei (%)” value [6] was 77%, the “Population Hoechst High Intensity Objects (%)” value [6] was 2% and the “Population Membrane Permeable-Phenotype (%)” value [6] was 1%. For the same compound, the “Population Mitochondria Different-Phenotype (%)” value [6] was 10%, the “Population Mitotic Cells (%)” value [6] was 25% and the “Population Normal (%)” value [6] was 97%. For the same compound, the “Population Pyknosed Nuclei (%)” value [6] was 11%, the “Population Tubulin-Different-Phenotype (%)” value [6] was 14% and the “Total Cell Count” value [6] was 59. The “Population Apoptotic (%)” value [7] was 57%, the “Population Fragmented Nuclei (%)” value [7] was 37% and the “Population Healthy Nuclei (%)” value [7] was 42%. For the same compound, the “Population Hoechst High Intensity Objects (%)” value [7] was 12%, the “Population Membrane Permeable-Phenotype (%)” value [7] was 11% and the “Population Mitochondria Different-Phenotype (%)” value [7] was 58%. For the same compound, the “Population Mitotic Cells (%)” value [7] was 42%, the “Population Normal (%)” value [7] was 87% and the “Population Pyknosed Nuclei (%)” value [7] was 20%. For the same compound, the “Population Tubulin-Different-Phenotype (%)” value [7] was 81%, the “Total Cell Count” value [7] was 258 and the “Population Apoptotic (%)” value [8] was 53%. The “Population Fragmented Nuclei (%)” value [8] was 30%, the “Population Healthy Nuclei (%)” value [8] was 52% and the “Population Hoechst High Intensity Objects (%)” value [8] was 5%. For the same compound, the “Population Membrane Permeable-Phenotype (%)” value [8] was 67%, the “Population Mitochondria Different-Phenotype (%)” value [8] was 97% and the “Population Mitotic Cells (%)” value [8] was 46%. The “Population Normal (%)” value [8] was 94%, the “Population Pyknosed Nuclei (%)” value [8] was 17% and the “Population Tubulin-Different-Phenotype (%)” value [8] was 100%. The “Total Cell Count” value [8] was 73, the “Population Apoptotic (%)” value [9] was 57% and the “Population Fragmented Nuclei (%)” value [9] was 28%. The “Population Healthy Nuclei (%)” value [9] was 58%, the “Population Hoechst High Intensity Objects (%)” value [9] was 11% and the “Population Membrane Permeable-Phenotype (%)” value [9] was 12%. The “Population Mitochondria Different-Phenotype (%)” value [9] was 3%, the “Population Mitotic Cells (%)” value [9] was 42% and the “Population Normal (%)” value [9] was 88%. For the same compound, the “Population Pyknosed Nuclei (%)” value [9] was 13%, the “Population Tubulin-Different-Phenotype (%)” value [9] was 29% and the “Total Cell Count” value [9] was 120. The “Population Apoptotic (%)” value [10] was 66%, the “Population Fragmented Nuclei (%)” value [10] was 27% and the “Population Healthy Nuclei (%)” value [10] was 69%. The “Population Hoechst High Intensity Objects (%)” value [10] was 12%, the “Population Membrane Permeable-Phenotype (%)” value [10] was 3% and the “Population Mitochondria Different-Phenotype (%)” value [10] was 0%. For the same compound, the “Population Mitotic Cells (%)” value [10] was 33%, the “Population Normal (%)” value [10] was 87% and the “Population Pyknosed Nuclei (%)” value [10] was 3%. For the same compound, the “Population Tubulin-Different-Phenotype (%)” value [10] was 22%, the “Total Cell Count” value [10] was 96 and the “Population Apoptotic (%)” value [11] was 50%. For the same compound, the “Population Fragmented Nuclei (%)” value [11] was 36%, the “Population Healthy Nuclei (%)” value [11] was 50% and the “Population Hoechst High Intensity Objects (%)” value [11] was 20%. The “Population Membrane Permeable-Phenotype (%)” value [11] was 6%, the “Population Mitochondria Different-Phenotype (%)” value [11] was 38% and the “Population Mitotic Cells (%)” value [11] was 50%. The “Population Normal (%)” value [11] was 79%, the “Population Pyknosed Nuclei (%)” value [11] was 13% and the “Population Tubulin-Different-Phenotype (%)” value [11] was 80%. For the same compound, the “Total Cell Count” value [11] was 240, the “Population Healthy Nuclei (%)” value [12] was 58% and the “Population Hoechst High Intensity Objects (%)” value [12] was 22%. For the same compound, the “Population Membrane Permeable-Phenotype (%)” value [12] was 3%, the “Population Mitochondria Different-Phenotype (%)” value [12] was 17% and the “Population Normal (%)” value [12] was 77%. The “Population Pyknosed Nuclei (%)” value [12] was 4%, the “Population Tubulin-Different-Phenotype (%)” value [12] was 86% and the “Total Cell Count” value [12] was 172.
